Test results published in paper PMC10586269 (ACS Omega, 2023).
Marks after values point to notes of the source that are not given here.

Key:
PfHsp90-NTD [1] = biological target: T1, PfHsp90-NTD (Plasmodium falciparum, UniProt Q8IC05); test: Equilibrium binding kinetics by MP-SPR
Outline: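 PfHsp90-NTD (20 μg/mL) was immobilised by amine coupling on a carboxymethyl dextran gold chip for multiparametric SPR. Running buffer was PBS with 0.005% Tween 20 and 20 mM EDTA, pH 7.4. Test compound (0–2000/5000 nM) was injected at 50 μL/min, with association for 1 min and dissociation for 9 min at room temperature. Signals were subtracted against a protein-free reference channel and buffer blanks.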

human Hsp90β-NTD = human Hsp90β-NTD (Homo sapiens, UniProt P08238); assay type: binding; settings: 10 μM compound, FITC-GDA displacement
Sequence of human Hsp90β-NTD (P08238 1-226): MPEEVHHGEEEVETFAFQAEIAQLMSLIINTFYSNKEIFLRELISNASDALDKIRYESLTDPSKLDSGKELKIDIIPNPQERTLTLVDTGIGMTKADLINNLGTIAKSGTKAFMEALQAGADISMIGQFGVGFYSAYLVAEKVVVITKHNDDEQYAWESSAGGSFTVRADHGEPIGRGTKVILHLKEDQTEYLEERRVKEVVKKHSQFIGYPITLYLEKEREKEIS
Outline: (§1)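 Ni-affinity-purified Hsp90 N-terminal domain (PfHsp90-NTD or human Hsp90β-NTD, expressed in E. coli), 100 nM final, mixed with 5 nM FITC-geldanamycin. FP read at 480 nm excitation and 535 nm emission, converted to percent bound FITC-GDA versus the DMSO control.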

PfHsp90-NTD [2] = biological target: T1, PfHsp90-NTD; test: Competition binding, FITC-geldanamycin fluorescence polarization assay, PfHsp90; settings: read-out: FP inhibition % PfHsp90 [10 μM]
Outline: as §1

T1 sequence (Q8IC05 1-215): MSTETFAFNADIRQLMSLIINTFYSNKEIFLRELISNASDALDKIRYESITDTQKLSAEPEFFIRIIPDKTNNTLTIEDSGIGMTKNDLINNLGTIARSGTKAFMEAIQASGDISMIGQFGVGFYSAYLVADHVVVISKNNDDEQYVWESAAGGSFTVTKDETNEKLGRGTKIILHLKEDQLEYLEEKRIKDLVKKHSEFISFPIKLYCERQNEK

For `COc1ccc2c(c1)[nH]c1c(C)nccc12` [harmine], the Kd (PfHsp90-NTD [1]; KD, Kd/Ka) was 1820 ± 100 nM, the Ka (PfHsp90-NTD [1]; association) was 17.6 ± 14.9 1/Ms (×10^3) and the Kd (PfHsp90-NTD [1]; dissociation rate) was 3.20 ± 4.8 1/s (×10^–6). The “FP inhibition% human Hsp90 [10 μM]” value (human Hsp90β-NTD) was “no inhibition” and the inhibition at 10 µM (PfHsp90-NTD [2]) was 7 ± 6%.
